Kd and IC50 data for two compounds are collected here from paper PMC10639087 (Science signaling, 2023).

As usually defined, the Kd is the equilibrium constant for the complex coming apart. In general, IC50 refers to the concentration that gives 50% inhibition. Higher therefore signals weaker potency in that assay.

Assay [1] concerns the target T1, JPT2 (Jupiter microtubule-associated homolog 2) (Homo sapiens, UniProt Q9H910).
T1 sequence (Q9H910 1-190): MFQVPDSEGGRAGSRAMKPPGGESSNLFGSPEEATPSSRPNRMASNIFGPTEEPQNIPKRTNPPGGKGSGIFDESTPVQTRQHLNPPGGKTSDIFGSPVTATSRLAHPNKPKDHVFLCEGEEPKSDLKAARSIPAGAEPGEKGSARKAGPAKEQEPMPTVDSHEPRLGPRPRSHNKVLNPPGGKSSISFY
The experiment in a line: biolayer interferometry, biotinylated protein on streptavidin sensor. It is filed as binding. In a few lines: (§1)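 Recombinant human protein, expressed in E. coli BL21 Star (DE3) as an N-terminal 6xHis-GST-TEV fusion, was biotinylated (NHS-LC-biotin) and moved into 110 mM KCl, 10 mM NaCl, 20 mM Hepes pH 7.2 with 1% BSA. SAX sensors were equilibrated 30 s, loaded with 70 nM bait for 15 s, and re-equilibrated 60 s. They were exposed to NAADP (1:2 serial dilutions, 500 to 15.6 nM), then dissociated 210 to 300 s.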

Assay [2] has as its target T2, LSM12 (like-Sm protein 12) (Homo sapiens, UniProt Q3MHD2). The experiment in a line: […]-NAADP displacement, PVDF filter binding.
Assay [3] addresses T1, JPT2 (Jupiter microtubule-associated homolog 2). The experiment in a line: […]-NAADP displacement, PVDF filter binding.
Assay [4] addresses T2, LSM12 (like-Sm protein 12). Nature of the assay: biolayer interferometry, biotinylated protein on streptavidin sensor. In kind it is binding. In a few lines:
as §1

Molecules are shown by their SMILES.

T2 sequence (Q3MHD2 whole entry): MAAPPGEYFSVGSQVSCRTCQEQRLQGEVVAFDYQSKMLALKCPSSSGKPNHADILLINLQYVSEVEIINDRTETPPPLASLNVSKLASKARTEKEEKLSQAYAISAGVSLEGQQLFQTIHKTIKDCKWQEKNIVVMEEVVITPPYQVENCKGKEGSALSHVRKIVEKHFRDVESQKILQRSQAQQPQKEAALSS

On to `Nc1ncnc2c1ncn2[C@@H]1O[C@H](COP(=O)(O)OP(=O)(O)OC[C@H]2O[C@@H]([n+]3cccc(C(=O)O)c3)[C@H](O)[C@@H]2O)[C@@H](O)[C@H]1OP(=O)(O)O` [NAADP], for which the Kd turned out to be 5.71 ± 1.8 nM in assay [1] and 2.03 ± 0.41 nM in assay [4]. Further, the values for the IC50 in assay [2] and in assay [3] were 0.703 ± 0.1 nM and 1.09 ± 0.1 nM, respectively.
For the compound `NC(=O)c1ccc[n+]([C@@H]2O[C@H](COP(=O)(O)OP(=O)(O)OC[C@H]3O[C@@H](n4cnc5c(N)ncnc54)[C@H](OP(=O)(O)O)[C@@H]3O)[C@@H](O)[C@H]2O)c1` [NADP], the Kd stood at 52.9 ± 8.6 nM in assay [1] and 126 ± 35.6 nM in assay [4]. The IC50 in assay [2] came to 40.3 ± 25 nM; in assay [3], 15.9 ± 4 nM.
